Assay results as given in ChEMBL document CHEMBL1800025 (J Med Chem, 2011).
Activity calls are given as the source filed them. No cut-off for these calls is given here.

Key:
[1] = molecular target: Dual specificity protein kinase CLK1 (Homo sapiens) (UniProt P49759); assay: Inhibition of recombinant CLK1-mediated SR 9G8 protein phosphorylation at 10 uM after 30 mins by SDS-PAGE followed by autoradiography
How it was run: (§1)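 Recombinant SR protein 9G8 (87 ng) phosphorylated by each kinase, diluted to equal specific activity toward RS peptide. 15 μM [γ-33P]ATP, 30 min at 30 C, with or without 10 μM inhibitor. Reaction stopped in loading buffer; SDS-PAGE and autoradiography.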

[2] = molecular target: T1, Dual specificity tyrosine-phosphorylation-regulated kinase 3 (Homo sapiens) (UniProt O43781); assay: Inhibition of recombinant DYRK3-mediated SR 9G8 protein phosphorylation at 10 uM after 30 mins by SDS-PAGE followed by autoradiography; how it was run: as §1
T1 sequence (whole entry): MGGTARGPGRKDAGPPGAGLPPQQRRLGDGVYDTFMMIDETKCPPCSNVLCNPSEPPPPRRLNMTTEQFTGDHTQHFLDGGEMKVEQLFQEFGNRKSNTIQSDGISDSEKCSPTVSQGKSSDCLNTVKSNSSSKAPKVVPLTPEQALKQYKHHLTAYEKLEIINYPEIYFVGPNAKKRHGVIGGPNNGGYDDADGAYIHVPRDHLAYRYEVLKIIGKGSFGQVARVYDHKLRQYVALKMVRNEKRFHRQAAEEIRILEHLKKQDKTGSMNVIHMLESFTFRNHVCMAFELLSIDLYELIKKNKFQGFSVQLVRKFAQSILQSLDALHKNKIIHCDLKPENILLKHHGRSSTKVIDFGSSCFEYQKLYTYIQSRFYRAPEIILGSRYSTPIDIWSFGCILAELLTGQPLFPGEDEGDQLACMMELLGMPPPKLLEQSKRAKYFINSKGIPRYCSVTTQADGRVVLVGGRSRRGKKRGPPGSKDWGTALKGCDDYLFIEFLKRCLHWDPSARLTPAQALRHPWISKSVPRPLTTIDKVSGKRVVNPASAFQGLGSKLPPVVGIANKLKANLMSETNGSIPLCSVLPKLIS

[3] = molecular target: Glycogen synthase kinase-3 (Sus scrofa, UniProt B2LUN4+I6LNT8); assay: Inhibition of pig brain GSK-3alpha/beta using YRRAAVPPSPSLSRHSSPHQSpEDEEE as substrate
How it was run: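 Compounds were tested at various concentrations, the highest being 10 μM, with DMSO dilution controls. Blanks were subtracted and activity was expressed as percent of the uninhibited maximum.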

[4] = molecular target: Dual specificity protein kinase CLK2 (Homo sapiens) (UniProt P49760); settings: 10 uM
[5] = molecular target: Dual specificity protein kinase CLK1 (Homo sapiens) (UniProt P49759); assay: Inhibition of CLK1-mediated SRp75 protein phosphorylation in TNFalpha-stimulated human HMEC1 cells after 1 hr by Western blot analysis; assay type: cell-based
How it was run: (§2)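 HMEC-1 cells grown in endothelial medium with 5% FCS at 37 C, 5% CO2. Serum-starved 1 h in basal medium, pretreated 1 h with inhibitor at varying concentrations, then stimulated with 10 ng/mL TNF-alpha. Lysed 2 min after stimulation. Phospho-SRp75 and phospho-SRp55 detected by Western blot with mAb1H4, GAPDH as loading control, quantified by densitometry. At least 3 independent experiments.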

[6] = molecular target: Dual specificity protein kinase CLK3 (Mus musculus, UniProt O35492); assay: Inhibition of mouse recombinant GST-tagged CLK3 using GRSRSRSRSRSR as substrate
How it was run: (§3)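 Mouse GST-fusion CLK1 or CLK3 expressed in E. coli. Assay buffer A (Tris-HCl pH 7.5, MgCl2, EGTA, DTT, heparin) plus 0.15 mg/mL BSA. RS peptide 1 μg/assay, 15 μM ATP final, 30 C. Blank subtracted; activity expressed as percent of activity without inhibitor. DMSO controls. Concentration range up to 10 μM.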

[7] = molecular target: Dual specificity protein kinase CLK3 (Homo sapiens) (UniProt P49761); assay: Inhibition of CLK3-mediated SRp55 protein phosphorylation in TNFalpha-stimulated human HMEC1 cells after 1 hr by Western blot analysis; assay type: cell-based; how it was run: as §2
[8] = molecular target: Dual specificity protein kinase CLK4 (Homo sapiens) (UniProt Q9HAZ1); settings: 10 uM
[9] = molecular target: Dual specificity protein kinase CLK1 (Mus musculus, UniProt P22518); assay: Inhibition of mouse recombinant GST-tagged CLK1 using GRSRSRSRSRSR as substrate; how it was run: as §3
[10] = molecular target: Dual specificity protein kinase CLK3 (Homo sapiens) (UniProt P49761); assay: Inhibition of CLK3-mediated SRp75 protein phosphorylation in TNFalpha-stimulated human HMEC1 cells after 1 hr by Western blot analysis; assay type: cell-based; how it was run: as §2
[11] = molecular target: T2, Dual specificity tyrosine-phosphorylation-regulated kinase 2 (Homo sapiens) (UniProt Q92630); settings: 10 uM
T2 sequence (whole entry): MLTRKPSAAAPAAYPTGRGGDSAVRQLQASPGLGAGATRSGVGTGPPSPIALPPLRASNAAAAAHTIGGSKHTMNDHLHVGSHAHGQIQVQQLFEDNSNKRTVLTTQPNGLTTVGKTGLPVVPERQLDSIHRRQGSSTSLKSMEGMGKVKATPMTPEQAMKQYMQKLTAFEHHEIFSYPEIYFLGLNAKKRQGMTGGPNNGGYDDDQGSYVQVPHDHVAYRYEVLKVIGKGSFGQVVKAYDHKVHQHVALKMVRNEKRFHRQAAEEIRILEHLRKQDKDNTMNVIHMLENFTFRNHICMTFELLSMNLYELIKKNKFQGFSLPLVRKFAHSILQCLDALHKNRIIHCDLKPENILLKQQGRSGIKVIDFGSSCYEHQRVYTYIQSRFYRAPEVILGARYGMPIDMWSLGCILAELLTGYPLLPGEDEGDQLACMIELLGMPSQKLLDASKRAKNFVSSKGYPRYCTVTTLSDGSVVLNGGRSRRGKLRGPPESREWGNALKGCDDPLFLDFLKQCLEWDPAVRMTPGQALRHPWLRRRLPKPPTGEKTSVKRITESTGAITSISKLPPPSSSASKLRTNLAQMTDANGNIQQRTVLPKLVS

[12] = molecular target: Dual specificity protein kinase CLK1 (Homo sapiens) (UniProt P49759); assay: Inhibition of CLK1-mediated SRp55 protein phosphorylation in TNFalpha-stimulated human HMEC1 cells after 1 hr by Western blot analysis; assay type: cell-based; how it was run: as §2
[13] = molecular target: Dual specificity protein kinase CLK1 (Homo sapiens) (UniProt P49759); assay: Inhibition of CLK1 transfected in human HeLa cells assessed as increase in exon inclusion ratio after 24 hrs by RT-PCR analysis; assay type: cell-based
How it was run: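 HeLa cells were transfected with […], with kinase-dead CLK1/K190R as comparator. Inhibitors at varying doses were added 3 h post-transfection, with 0.5% DMSO final in all cultures. Cells were harvested 24 h post-transfection, total RNA was extracted, and E1A splicing products were analysed by RT-PCR. Isoform molar ratios were measured by Bioanalyzer to give the exon inclusion ratio. Three independent samples were used.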

Sus scrofa = species on record: Sus scrofa; assay: Inhibition of pig brain CK1 delta/epsilon using RRKHAAIGpSAYSITA as substrate at 10 uM
How it was run: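 Native CK1δ/ε from porcine brain, assayed in 3-fold diluted buffer C with 25 μM CKS peptide substrate. 15 μM ATP final, 30 C. Activity is percent of uninhibited control after blank subtraction, with DMSO controls. Inhibitor tested over a range of concentrations up to 10 μM.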

[14] = molecular target: Dual specificity tyrosine-phosphorylation-regulated kinase 1A (Rattus norvegicus, UniProt Q63470); assay: Inhibition of rat recombinant GST-tagged DYRK1A using KKISGRLSPIMTEQ as substrate and [gamma32]-ATP after 30 mins by scintillation counting
How it was run: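 GST fusion kinases expressed in E. coli and purified on glutathione-agarose; DYRK1A is rat, DYRK2 is human. Assay buffer A (25 mM Tris-HCl pH 7.5, 10 mM MgCl2, 1 mM EGTA, 1 mM DTT, 50 μg/mL heparin) plus 0.15 mg/mL BSA. Product captured on P81 paper, washed in 1% phosphoric acid, scintillation counted. Activity expressed as percent of uninhibited control.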

Dual specificity protein kinase CLK1 (Homo sapiens), sequence (P49759 whole entry, looked up, canonical isoform): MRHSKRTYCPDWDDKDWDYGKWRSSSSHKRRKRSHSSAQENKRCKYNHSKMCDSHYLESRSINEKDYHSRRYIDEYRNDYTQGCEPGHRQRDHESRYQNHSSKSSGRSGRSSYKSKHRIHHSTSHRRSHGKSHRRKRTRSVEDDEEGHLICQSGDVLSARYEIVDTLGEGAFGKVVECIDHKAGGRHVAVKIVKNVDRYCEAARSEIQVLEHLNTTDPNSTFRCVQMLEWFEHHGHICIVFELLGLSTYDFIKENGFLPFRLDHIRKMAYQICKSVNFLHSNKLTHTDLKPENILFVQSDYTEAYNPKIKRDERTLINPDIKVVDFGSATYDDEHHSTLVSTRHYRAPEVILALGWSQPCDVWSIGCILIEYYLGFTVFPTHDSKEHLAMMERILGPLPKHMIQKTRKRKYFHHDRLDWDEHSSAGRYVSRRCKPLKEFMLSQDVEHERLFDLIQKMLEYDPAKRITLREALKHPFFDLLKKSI
Dual specificity protein kinase CLK3 (Homo sapiens), sequence (P49761 whole entry, looked up): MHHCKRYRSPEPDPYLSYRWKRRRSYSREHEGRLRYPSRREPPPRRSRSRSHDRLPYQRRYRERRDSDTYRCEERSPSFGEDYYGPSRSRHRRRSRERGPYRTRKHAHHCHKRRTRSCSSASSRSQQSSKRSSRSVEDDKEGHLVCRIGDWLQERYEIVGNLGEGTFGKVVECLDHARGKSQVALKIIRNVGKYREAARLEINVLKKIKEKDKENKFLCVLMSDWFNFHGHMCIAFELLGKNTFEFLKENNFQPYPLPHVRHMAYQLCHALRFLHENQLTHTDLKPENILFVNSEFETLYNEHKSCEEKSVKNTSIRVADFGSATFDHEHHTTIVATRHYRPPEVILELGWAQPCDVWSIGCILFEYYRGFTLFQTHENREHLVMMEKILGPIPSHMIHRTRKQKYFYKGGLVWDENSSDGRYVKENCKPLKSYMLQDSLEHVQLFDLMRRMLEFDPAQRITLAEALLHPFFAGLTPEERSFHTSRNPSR
Dual specificity protein kinase CLK4 (Homo sapiens), sequence (Q9HAZ1 whole entry, looked up): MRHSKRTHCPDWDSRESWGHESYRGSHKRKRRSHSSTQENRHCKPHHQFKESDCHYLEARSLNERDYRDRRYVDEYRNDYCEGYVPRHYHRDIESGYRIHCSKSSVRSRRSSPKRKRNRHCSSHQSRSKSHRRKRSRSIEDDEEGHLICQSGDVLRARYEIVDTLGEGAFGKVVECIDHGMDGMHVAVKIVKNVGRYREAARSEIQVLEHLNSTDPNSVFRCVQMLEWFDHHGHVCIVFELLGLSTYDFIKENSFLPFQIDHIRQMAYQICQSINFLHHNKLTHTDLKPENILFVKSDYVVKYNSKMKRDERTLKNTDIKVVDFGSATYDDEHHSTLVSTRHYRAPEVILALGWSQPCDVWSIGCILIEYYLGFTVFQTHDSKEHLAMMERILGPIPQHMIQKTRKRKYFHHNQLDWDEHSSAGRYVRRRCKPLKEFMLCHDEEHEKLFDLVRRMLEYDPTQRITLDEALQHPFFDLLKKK
Dual specificity protein kinase CLK3, sequence (O35492 whole entry, the tested form may be a part): as the sequence (P49761 whole entry, looked up) above, with L55I, R64H, Y83C, P86S, G99A, T484S counted along it
Dual specificity protein kinase CLK1, sequence (P22518 whole entry): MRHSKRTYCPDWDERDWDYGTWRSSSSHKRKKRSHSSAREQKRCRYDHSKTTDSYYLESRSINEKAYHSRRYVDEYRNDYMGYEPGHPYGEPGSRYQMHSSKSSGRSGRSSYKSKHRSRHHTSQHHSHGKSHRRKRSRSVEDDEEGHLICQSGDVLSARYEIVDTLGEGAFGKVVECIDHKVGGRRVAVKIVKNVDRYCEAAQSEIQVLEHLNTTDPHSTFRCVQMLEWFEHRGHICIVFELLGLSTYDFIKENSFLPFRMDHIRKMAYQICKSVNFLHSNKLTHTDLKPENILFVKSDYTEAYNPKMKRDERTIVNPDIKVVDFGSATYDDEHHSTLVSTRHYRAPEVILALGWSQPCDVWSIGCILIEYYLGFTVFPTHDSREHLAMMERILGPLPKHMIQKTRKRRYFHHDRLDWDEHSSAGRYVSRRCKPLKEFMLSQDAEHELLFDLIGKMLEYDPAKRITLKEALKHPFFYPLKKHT
Dual specificity protein kinase CLK2 (Homo sapiens), sequence (P49760 whole entry, looked up): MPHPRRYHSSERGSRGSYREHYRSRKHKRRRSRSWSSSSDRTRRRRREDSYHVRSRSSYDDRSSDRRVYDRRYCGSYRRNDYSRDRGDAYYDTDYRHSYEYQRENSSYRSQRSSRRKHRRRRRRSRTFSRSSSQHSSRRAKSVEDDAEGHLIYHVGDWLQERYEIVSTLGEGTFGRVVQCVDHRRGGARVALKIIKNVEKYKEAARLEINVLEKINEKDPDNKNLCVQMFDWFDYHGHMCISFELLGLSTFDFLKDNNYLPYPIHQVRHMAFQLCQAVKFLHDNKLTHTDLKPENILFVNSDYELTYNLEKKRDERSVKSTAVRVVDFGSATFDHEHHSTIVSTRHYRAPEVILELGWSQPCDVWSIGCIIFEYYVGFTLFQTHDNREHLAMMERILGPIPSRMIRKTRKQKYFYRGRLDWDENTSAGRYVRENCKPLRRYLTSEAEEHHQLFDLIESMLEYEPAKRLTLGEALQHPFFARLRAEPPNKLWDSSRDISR

O=C1NC(Nc2ccccc2)=N/C1=C\c1ccc2c(c1)OCO2
inhibition [1]: Active | inhibition [2]: Active | IC50 [3]: > 10000 nM | inhibition [4]: Active | inhibition [5]: Active | IC50 [6]: > 10000 nM | inhibition [7]: Active | inhibition [8]: Active | IC50 [9]: 15 nM | inhibition [10]: Active | inhibition [11]: Active | inhibition [12]: Active | increase in exon inclusion ratio [13]: Dose-dependent effect | inhibition (Sus scrofa): inactive | IC50 [14]: 40 nM
